Results: ChEMBL document CHEMBL1148762, “Lysosome and HER3 (ErbB3) selective anticancer agent kahalalide F: semisynthetic modifications and antifungal lead-exploration studies” (J Med Chem, 2007)
In brackets after ≈: the same amount, converted by molar mass.

Tests used:
Aspergillus fumigatus = experiment: Antimicrobial activity against Aspergillus fumigatus ATCC 90906; assay type: functional, organism-based
Cryptococcus neoformans = experiment: Antimicrobial activity against Cryptococcus neoformans ATCC 90113; assay type: functional, organism-based
Candida albicans = experiment: Antimicrobial activity against Candida albicans ATCC 90028; assay type: functional, organism-based
[1] = test system: Mycobacterium intracellulare; experiment: Antimicrobial activity against Mycobacterium intracellular ATCC 23068; assay type: functional, organism-based
[2] = test system: Mycobacterium tuberculosis; experiment: Antibacterial activity against Mycobacterium tuberculosis H37Rv at 16 ug/mL by micro plate alamar blue assay; assay type: functional
How it was run: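 M. tuberculosis H37Rv ATCC 27294 grown in BACTEC 12B medium; microplate Alamar blue assay (MABA). Primary screen at a single concentration of 16 µg/mL, read as percent inhibition.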

| SMILES | IC50 (Aspergillus fumigatus) | IC50 (Cryptococcus neoformans) | IC50 (Candida albicans) | IC50 [1] | inhibition at 16 µg/mL [2] | MBC [1] | MIC [1] |
| --- | --- | --- | --- | --- | --- | --- | --- |
| C/C=C1\NC(=O)[C@H](Cc2ccccc2)NC(=O)[C@@H](C(C)C)NC(=O)[C@@H]([C@@H](C)CC)NC(=O)[C@H](NC(=O)[C@H](NC(=O)[C@H](CCCN)NC(=O)[C@H]2CCCN2C(=O)[C@H](NC(=O)[C@@H](NC(=O)[C@@H](NC(=O)[C@H](NC(=O)CCCC(C)C)C(C)C)C(C)=O)C(C)C)C(C)C)[C@@H](C)CC)[C@@H](C)OC(=O)[C@H](C(C)C)NC1=O | > 13.6 µM | 4.34 µM | 12.4 µM | > 20 µM | – | – | – |
| C/C=C1\NC(=O)[C@H](Cc2ccccc2)NC(=O)[C@@H](C(C)C)NC(=O)[C@@H]([C@@H](C)CC)NC(=O)[C@H](NC(=O)[C@H](NC(=O)[C@H](CCCN(CCCCCC)CCCCCC)NC(=O)[C@H]2CCCN2C(=O)[C@H](NC(=O)[C@@H](NC(=O)[C@@H](NC(=O)[C@H](NC(=O)CCCC(C)C)C(C)C)[C@@H](C)O)C(C)C)C(C)C)[C@@H](C)CC)[C@@H](C)OC(=O)[C@H](C(C)C)NC1=O | > 12.2 µM | 6.71 µM | > 12.2 µM | > 20 µM | – | – | – |
| C/C=C1\NC(=O)[C@H](Cc2ccccc2)NC(=O)[C@@H](C(C)C)NC(=O)[C@@H]([C@@H](C)CC)NC(=O)[C@H](NC(=O)[C@H](NC(=O)[C@H](CCCNC(=O)c2cc3ccc(N(CC)CC)cc3oc2=O)NC(=O)[C@H]2CCCN2C(=O)[C@H](NC(=O)[C@@H](NC(=O)[C@@H](NC(=O)[C@H](NC(=O)CCCC(C)C)C(C)C)[C@@H](C)O)C(C)C)C(C)C)[C@@H](C)CC)[C@@H](C)OC(=O)[C@H](C(C)C)NC1=O | > 11.6 µM | > 11.6 µM | > 11.6 µM | > 11.6 µM | – | – | – |
| C/C=C(\NC(=O)[C@H](Cc1ccccc1)NC(=O)[C@H](NC(=O)[C@H](NC(=O)[C@H](NC(=O)[C@H](NC(=O)[C@H](CCCN)NC(=O)[C@H]1CCCN1C(=O)[C@H](NC(=O)[C@@H](NC(=O)[C@@H](NC(=O)[C@H](NC(=O)CCCC(C)C)C(C)C)[C@@H](C)O)C(C)C)C(C)C)[C@@H](C)CC)[C@@H](C)O)[C@@H](C)CC)C(C)C)C(=O)N[C@H](C(=O)O)C(C)C [KAHALALIDE G] | > 13.4 µM | > 13.4 µM | > 13.4 µM | > 13.4 µM | 29% | – | – |
| C/C=C1\NC(=O)[C@H](Cc2ccccc2)NC(=O)[C@@H](C(C)C)NC(=O)[C@@H]([C@@H](C)CC)NC(=O)[C@H](NC(=O)[C@H](NC(=O)[C@H](CCCNCc2ccncc2)NC(=O)[C@H]2CCCN2C(=O)[C@H](NC(=O)[C@@H](NC(=O)[C@@H](NC(=O)[C@H](NC(=O)CCCC(C)C)C(C)C)[C@@H](C)O)C(C)C)C(C)C)[C@@H](C)CC)[C@@H](C)OC(=O)[C@H](C(C)C)NC1=O | 4.26 µM | 2.12 µM | 4.19 µM | > 20 µM | – | – | – |
| C/C=C1\NC(=O)[C@H](Cc2ccccc2)NC(=O)[C@@H](C(C)C)NC(=O)[C@@H]([C@@H](C)CC)NC(=O)[C@H](NC(=O)[C@H](NC(=O)[C@H](CCCNCc2ccc(F)cc2)NC(=O)[C@H]2CCCN2C(=O)[C@H](NC(=O)[C@@H](NC(=O)[C@@H](NC(=O)[C@H](NC(=O)CCCC(C)C)C(C)C)[C@@H](C)O)C(C)C)C(C)C)[C@@H](C)CC)[C@@H](C)OC(=O)[C@H](C(C)C)NC1=O | > 12.6 µM | 3.77 µM | > 12.6 µM | > 20 µM | – | – | – |
| C/C=C1\NC(=O)[C@H](Cc2ccccc2)NC(=O)[C@@H](C(C)C)NC(=O)[C@@H]([C@@H](C)CC)NC(=O)[C@H](NC(=O)[C@H](NC(=O)[C@H](CCCN(Cc2ccc(F)cc2)Cc2ccc(F)cc2)NC(=O)[C@H]2CCCN2C(=O)[C@H](NC(=O)[C@@H](NC(=O)[C@@H](NC(=O)[C@H](NC(=O)CCCC(C)C)C(C)C)[C@@H](C)O)C(C)C)C(C)C)[C@@H](C)CC)[C@@H](C)OC(=O)[C@H](C(C)C)NC1=O | > 11.8 µM | > 11.8 µM | > 11.8 µM | > 11.8 µM | – | – | – |
| O=C(O)c1cn(C2CC2)c2cc(N3CCNCC3)c(F)cc2c1=O [CIPROFLOXACIN] | – | – | – | 0.42 µM | – | > 1 µM | 1 µM (≈ 0.331 µg/mL) |
